The results in this text go back to ChEMBL document CHEMBL1127332, “Pyrido[2,3-d]pyrimidine angiotensin II antagonists” (J Med Chem, 1994).

The subject of data set [1] is Rattus norvegicus. The experiment in a line: Maximum percent change in A II supported mean arterial pressure 60 minutes following 3 mg/kg i.d. administration. The following applies: Artery, intraduodenal, in the assay text read “at the time of maximum effect following” for “60 minutes following”, read-out: Inhibition. The format is functional. Summed up:
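Anesthetized rats, ganglion blocked with mecamylamine 3 mg/kg iv, under A II infusion until pressure stabilized. Agent suspended in methyl cellulose and given 3 mg/kg through a duodenal cannula (1 mL/kg). MAP followed for 240 min. Fall expressed as percent of the A II-supported pressure. Maximum change and its time recorded, n = 3. Adjusted AUC between control and treated MAP/time curves.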

For data set [2], the target named is T1, Angiotensin II receptor (AT-1) type-1 (Rattus norvegicus, UniProt P29089+P25095).
T1 sequence (P29089 whole entry): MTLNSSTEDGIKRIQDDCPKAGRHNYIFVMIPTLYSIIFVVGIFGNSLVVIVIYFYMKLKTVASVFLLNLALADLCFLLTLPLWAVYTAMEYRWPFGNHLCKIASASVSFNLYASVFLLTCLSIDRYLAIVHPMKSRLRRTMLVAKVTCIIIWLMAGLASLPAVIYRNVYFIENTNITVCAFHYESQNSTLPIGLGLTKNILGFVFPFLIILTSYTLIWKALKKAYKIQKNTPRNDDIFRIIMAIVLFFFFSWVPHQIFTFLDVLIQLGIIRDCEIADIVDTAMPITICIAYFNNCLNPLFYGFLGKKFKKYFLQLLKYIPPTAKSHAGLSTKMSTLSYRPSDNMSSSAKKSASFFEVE
T1 sequence (P25095 whole entry): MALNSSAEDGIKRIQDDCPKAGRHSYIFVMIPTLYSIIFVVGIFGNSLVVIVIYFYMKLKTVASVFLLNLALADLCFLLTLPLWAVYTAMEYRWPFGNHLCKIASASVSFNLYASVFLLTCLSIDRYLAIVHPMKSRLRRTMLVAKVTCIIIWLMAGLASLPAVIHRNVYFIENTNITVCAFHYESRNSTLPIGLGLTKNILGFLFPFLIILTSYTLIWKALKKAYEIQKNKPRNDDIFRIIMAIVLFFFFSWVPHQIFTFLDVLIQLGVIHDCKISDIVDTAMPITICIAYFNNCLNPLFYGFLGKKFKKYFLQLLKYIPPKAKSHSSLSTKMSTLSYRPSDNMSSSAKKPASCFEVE
In words: In vitro inhibition of specific binding of [125 I] A II to rat liver membrane. Summed up:
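Rat liver membrane preparation (AT1 sites), diluted in kit buffer. Nonspecific binding defined with 10⁻⁴ M A II, standard curve 10⁻¹⁰–10⁻⁷ M. Reaction stopped with saline and glass-fiber filtration, then gamma counting.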

Data set [3] is described as follows: Partition coefficient (logP). It counts as physicochemical. The following applies: octanol/water.
Data set [4] can be described thus: Partition coefficient (logD) (octanol/0.01 N K2HPO4). It counts as physicochemical. In short, it runs like this: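 Distribution coefficient measured between octanol and pH 7.4 phosphate buffer.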

One may read the IC50 as the point on the concentration scale where inhibition reaches its midpoint. A low value points to greater potency. Usually logP stands for a log measure of how a compound divides between an organic and an aqueous phase. A low value points to lower lipophilicity. For orientation: logD means lipophilicity at a set pH, counting ionised and neutral species. Higher therefore signals higher lipophilicity.

Turning to `CCc1nc(C)c2c(n1)N(Cc1ccc(-c3ccccc3-c3nn[nH]n3)cc1)C(=O)CC2`, the maximum percent change in A II-supported mean arterial pressure at 3 mg/kg in data set [1] is -76%. The compound further showed an IC50 in data set [2] of 1.3 nM.

Take `Cc1nc(C)c2c(n1)N(Cc1ccc(-c3ccccc3C(=O)[O-])cc1)C(=O)CC2.[K+]`: the maximum percent change in A II-supported mean arterial pressure at 3 mg/kg in data set [1] is -36%. In addition, the IC50 in data set [2] is on record as 85 nM.

Consider `CCCc1nc(C)nc2c1CCC(=O)N2Cc1ccc(-c2ccccc2-c2nn[nH]n2)cc1`, for which the maximum percent change in A II-supported mean arterial pressure at 3 mg/kg in data set [1] is -86%. In addition, in data set [3], the logP came to 4.45. In addition, in data set [2], the IC50 is recorded as 1.8 nM.

`CCc1nc(C)nc2c1CCC(=O)N2Cc1ccc(-c2ccccc2-c2nn[nH]n2)cc1`: the maximum percent change in A II-supported mean arterial pressure at 3 mg/kg in data set [1] is -104%. Further, the logP in data set [3] was determined as 3.92. The compound also gave a 50% inhibitory concentration (IC50) in data set [2] of 2.3 nM.

On to `Cc1nc(C)c2c(n1)N(Cc1ccc(-c3ccccc3-c3nn[nH]n3)cc1)CCC2`, for which the maximum percent change in A II-supported mean arterial pressure at 3 mg/kg in data set [1] is -20%. This compound also came in with a half-maximal inhibitory concentration (IC50) in data set [2] of 170 nM.

Take `CCCc1nc(C)c2c(n1)N(Cc1ccc(-c3ccccc3-c3nn[nH]n3)cc1)C(=O)CC2`: the maximum percent change in A II-supported mean arterial pressure at 3 mg/kg in data set [1] was -58%. This compound also returned a 50% inhibitory concentration (IC50) in data set [2] of 1.35 nM.

Turning to `Cc1nc(C(C)C)c2c(n1)N(Cc1ccc(-c3ccccc3-c3nn[nH]n3)cc1)C(=O)CC2`, in data set [1], the maximum percent change in A II-supported mean arterial pressure at 3 mg/kg is -44%. In data set [3], this compound came in with a log partition coefficient (logP) of 4.32. In data set [4], this compound registered a logD of 1.41. The same compound showed a concentration for half-maximal inhibition (IC50) in data set [2] of 13 nM.

Turning to `Cc1nc(CO)nc2c1CCC(=O)N2Cc1ccc(-c2ccccc2-c2nn[nH]n2)cc1`, in data set [1], the maximum percent change in A II-supported mean arterial pressure at 3 mg/kg is -30%. The same compound registered an IC50 in data set [2] of 285 nM.

On to `Cc1nc(C)c2c(n1)N(Cc1ccc(-c3ccccc3-c3nn[nH]n3)nc1)C(=O)CC2`, for which, in data set [1], the maximum percent change in A II-supported mean arterial pressure at 3 mg/kg was -16%. The IC50 in data set [2] is listed as 24.3 nM.

As to `Cc1nc(C)c2c(n1)N(Cc1ccc(-c3ccccc3-c3nn[nH]n3)cc1)C(=O)C(C)C2` (stereo not drawn), the maximum percent change in A II-supported mean arterial pressure at 3 mg/kg in data set [1] is -63%. Also, the logP in data set [3] is 3.91. Besides, the IC50 in data set [2] was found to be 3.2 nM.

For the compound `Cc1nc2c(c(C(F)(F)F)n1)CCC(=O)N2Cc1ccc(-c2ccccc2-c2nn[nH]n2)cc1`, in data set [1], the maximum percent change in A II-supported mean arterial pressure at 3 mg/kg was -68%. Moreover, the IC50 in data set [2] worked out at 24.6 nM.

In the case of `Cc1nc(C(C)C)nc2c1CCC(=O)N2Cc1ccc(-c2ccccc2-c2nn[nH]n2)cc1`, the maximum percent change in A II-supported mean arterial pressure at 3 mg/kg in data set [1] is -40%. The IC50 in data set [2] is given as 2.2 nM.

As to `Cc1nc2c(c(C(F)(F)F)n1)CCC(=O)N2Cc1ccc(-c2ccccc2-c2nn[nH]n2)nc1`, in data set [1], the maximum percent change in A II-supported mean arterial pressure at 3 mg/kg is -41%. Moreover, in data set [2], the IC50 came out at 94.9 nM.

In turn, `Cc1nc(C=O)c2c(n1)N(Cc1ccc(-c3ccccc3-c3nn[nH]n3)cc1)C(=O)CC2` had a concentration for half-maximal inhibition (IC50) in data set [2] of 50.7 nM.

Consider `Cc1nc(C)c2c(n1)N(Cc1ccc(-c3ccccc3-c3nn[nH]n3)cn1)C(=O)CC2`, for which, in data set [1], the maximum percent change in A II-supported mean arterial pressure at 3 mg/kg was -34%. In data set [2], the IC50 came to 49.4 nM.

Regarding `Cc1nc(C)c2c(n1)N(Cc1ccc(-c3ccccc3-c3nn[nH]n3)cc1)C(=O)C(C)(C)C2`, in data set [1], the maximum percent change in A II-supported mean arterial pressure at 3 mg/kg is -66%. Moreover, the logP in data set [3] is 4.43. Moreover, the logD in data set [4] was 1.21. In data set [2], this compound showed a half-inhibitory concentration (IC50) of 3 nM.

In the case of `CCCCc1nc(Cl)c(CO)n1Cc1ccc(-c2ccccc2-c2nnn[nH]2)cc1` [LOSARTAN], in data set [1], the maximum percent change in A II-supported mean arterial pressure at 3 mg/kg was -72%.

In the case of `Cc1nc(C)c2c(n1)N(Cc1ccc(-c3ccccc3-c3nnn[nH]3)cc1)C(=O)CC2` [TASOSARTAN], in data set [1], the maximum percent change in A II-supported mean arterial pressure at 3 mg/kg is -97%. This compound also registered a logP in data set [3] of 3.39. Besides, the pH-dependent lipophilicity (logD) in data set [4] came to 0.49. The same compound came in with a concentration for half-maximal inhibition (IC50) in data set [2] of 5.2 nM.
